Assay results from the EternaBench riboswitch data.

Tested on: MS2 coat protein
Assay: apparent Kd, MS2 coat protein; higher = weaker binding; RNA-MaP array; FMN 200 µM where present
Summary of the method: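 The apparent Kd comes from binding curves fitted cluster by cluster, filtered, and summarised as a median. Those curves followed SNAP-549-labelled MS2 coat protein from 0.7 or 1.5 nM, doubling to 3 µM, on Illumina sequencing-chip clusters where stalled E. coli RNA polymerase had transcribed the designs, without and then with constant ligand. The buffer was 100 mM Tris-HCl pH 7.5, 80 mM KCl, 4 mM MgCl2, BSA, DTT, yeast tRNA and Tween-20, and green signal was normalised to red-channel RNA signal and control-cluster median Fmax.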

[1] = designed as: OFF switch for flavin mononucleotide, no ligand
[2] = ligand present: flavin mononucleotide, designed as: OFF switch for flavin mononucleotide
[3] = designed as: ON switch for flavin mononucleotide, no ligand
[4] = ligand present: flavin mononucleotide, designed as: ON switch for flavin mononucleotide

Row | Sequence | apparent Kd [1] [nM] | apparent Kd [2] [nM] | apparent Kd [3] [nM] | apparent Kd [4] [nM]
1 | ACAGGCUUCGAGAAGGACAUGAGGAUCACCCAUGUGCGUGUGAAGCAGCCGUGAGGCUGCAUCAUGUAGGAUAUCGGAGUCUGG | 76 | 504 |  | 
2 | UGGGAUGGCUAGAAGGCUCCUUAUACUACAGGGAGAGGAUAUGGCACAUGAGGAUCACCCAUGUGUACCUGUAGGUGAUCCACA | 113 | 108 |  | 
3 | GGUCCCUACGCACAGGAUAUUCUUUUGGCAACAUGAGGAUCACCCAUGUGUGCCGAUCAUGGUUAGAAGAAGGGUGGUAGGGACC |  |  | 20.6 | 15.7
4 | GAUAGGACAGAGAAGGACGUAGCUAGAGAUACUAGCAUAAAGUCUUCAACAUGAGGAUCACCCAUGUAGGAUAUCUGUCCUAUC | 6.43 | 6.64 |  | 
5 | CUCCUGCGAGGAUAUACAUAGUGACGUCUGUUUGGUCUUAAACAUGAGGAUCACCCAUGUAGAAGGUGCGUCAC | 17.5 | 16.9 |  | 
6 | UUAUGACCGUAAAUAAGGUUGUCGAAGGAUAUUACAGGAGUACGAUCACAUGAGGAUCACCCAUGUAAGAAGGUCGAUACGCUG | 17 | 76.4 |  | 
7 | CUCAGCUCGUGAGGAUAUACAACACUGCUUCGGCAGUGUAUUAAGAUCACAUGAGGAUCACCCAUGUAGAAGGCACGAGCUGAU | 14.3 | 246 |  | 
8 | CGUUCACAUGAGGAUCACCCAUGUCAGAUUUGGUCAGGAUAUGGUCUGCUUCCGCUAUUGCCAGAAGGGACUUUUG |  |  | 28.9 | 22.7
9 | GGUGCGUUUGUGAGGAUAUGCUGGUCCUUGGUUCGGCAGAAGGCACAUGAGGAUCACCCAUGUGGUGUCGCACC | 94.6 | 51.5 |  | 
10 | GGUUAUUGCAAGGAUAUGCUUUUUUUUGAUAUUGCAGAAGGUGCAACAUGAGGAUCACCCAUGUUGGAUGGGUU | 119 | 162 |  | 
11 | UCUGAUUGGUGAGGAUAUACAUAAUUUAUGACUGUAGAAGGCACAAACCUCAAGACAUGAGGAUCACCCAUGUGGUAUUUAGAU | 348 | 506 |  | 
12 | AAAACACAUGAGGAUCACCCAUGUAUCUGGACCAUAGGAUAUCCGCGCCCAAUAAGGUGUGGAGAAGGGUGAGCCC |  |  | 158 | 181
13 | AAACUGCCACAUGAGGAUCACCCAUGUAAAUAAAGUAUUUGGAGAAGGGCGAUAGCAAAGCUAUCGCAGGAUAUCCUCAGGCAG |  |  | 801 | 87.9
14 | UGUAUGGACAGAGGAUAUGCCGAUAGGAUCUACUAUCGAAGAAUCCUCACAUGAGGAUCACCCAUGUAGAAGGCUGUCCAUACC | 8.57 | 36.8 |  | 
15 | GUCAGCUCGUGAGGAUAUACAACACUGCUUCGGCAGUGUAUUAAGAUCACAUGAGGAUCACCCAUGUAGAAGGCACGAGCUGGU | 14.7 | 260 |  | 
16 | UACAGACAUGAGGAUCACCCAUGUGAGGAUAUCCAUAACGAUAUUACAAGUAUGACAGGGAGAAGGCACAGCAA | 41.3 | 52 |  | 
17 | CGAUGUUAUGUCAGGAUAUACAUUGCGAAAGCAAUGUAGAAGGGACAUGAGGAUCACCCAUGUCCUAACCAUCG | 13.1 | 17.1 |  | 
18 | CACCGUUAGAGAGGAUAUCGUACAUGAGGAUCACCCAUGUAAUAAAUGAGAAUUUCGGAUGUAUGCGAGAAGGCUCGAAUCGGC | 53.4 | 40.7 |  | 
19 | UUACUACAUGAGGAUCACCCAUGUCAGGAUAUUGUCUAUACCUUGGAAUACGUGUCGACAAGAAGGGACUAUAU | 21.1 | 24 |  | 

Row | Sequence | apparent Kd [1] [nM] | apparent Kd [2] [nM] | apparent Kd [3] [nM] | apparent Kd [4] [nM]
20 | CAUCCACAUGAGGAUCACCCAUGUCAGGAUAUCGCGCGCGCGUUUUCGGUCUUUCGCGCGAGAAGGGACGACUG | 15.4 | 16.3 |  | 
21 | GCCUUACCGGUCAGGAUAUACAUUUGUUACUCCUUGUAGAAGGGACAUGAGGAUCACCCAUGUACAUUACAUUC | 19.4 | 20.4 |  | 
22 | AAAAAACAUGAGGAUCACCCAUGUAAGGAUAUGCAAAAAAAAAAAAAAAAAAAAAAAAGCAGAAGGUACAAAAA | 34.2 | 62 |  | 
23 | AAAGAACAUGAGGAUCACCCAUGUGAGGAUAUACGAGCGUGAGAAAGAUAAAACGAGCGUAGAAGGCACAAGAA | 76.9 | 81.5 |  | 
24 | GUCAGCUCGUGAGGAUAUACAACUCUGCUUCGGCAGUGUAUUAAGAUCACAUGAGGAUCACCCAUGUAGAAGGCACGAGCUGAU | 11.5 | 178 |  | 
25 | GGACGGUUAGUUAGGAUAUGCUCUACCUCGGUAGAGCAGAAGGGACAUGAGGAUCACCCAUGUGAAAACUGUUC | 19.4 | 21.3 |  | 
26 | UGAGCCUCGUGAGGAUAUACAUGAGGAUCACCCAUGUAAUAAGAUCAACGGAGGAAACUCCGAAUGUAGAAGGCACGAGGCUCA | 40.9 | 393 |  | 
27 | GGUUGGCGAGGAUAUACAUGAGGAUCACCCAUGUGGUCCUGUGGCUGGUCUUGCCUUUGUAGAAGGCGCGGGUC | 105 | 111 |  | 
28 | CUGAUGUGAGGAUAUCAACGCCAUGUCUUUGACAUGGCGCAUGAGAAGGCACAUGAGGAUCACCCAUGUUCUUC | 36 | 640 |  | 
29 | AUGUACCGGUGAGGAUAUUUUUAAUAGAACUUUAUGAUAUACAUGAGGAUCACCCAUGUUACUUUAAAGAAGGCAUCGGAUUAA | 17.7 | 14.2 |  | 
30 | GGAUCGAGUGUGAGGAUAUGCUGGUCCUAAGAUCAGCAGAAGGCACAUGAGGAUCACCCAUGUGAAAACGGUCC | 26 | 182 |  | 
31 | GUGAAGUAAGGAUAUACAUGAGGAUCACCCAUGUGUGGGAAGGUGAUGGGAGUAGGUAGUAGAAGGUACGAGGA | 130 | 76.6 |  | 
32 | CUGUUUGUAGGAUAUACAUGCGGAACCCUCUUCAUGGAAAGACAUGAGGAUCACCCAUGUAGAAGGAUGAAGAG | 19.7 | 17.9 |  | 
33 | CUCAAGUGAGGAUAUCAGUAGUAAAAAAAUAAAAUUACUACUGAGAAGGCACAUGAGGAUCACCCAUGUGACUU | 26.5 | 23.5 |  | 
34 | AUUAUAUAGGAAGGAUAUAGAAUAUUAUUUUAACAUGAGGAUCACCCAUGUAACCUUAUGUGUAGCUAGAAGGUCCAUUUGUUA |  | 315 |  | 
35 | GAGGCUAAAGGAUAUACAUGAGGAUCACCCAUGUGGAGGAAGGUUAGAUGAGGAGAAGGUAGAAGGUUAGGCGG | 37.3 | 30.9 |  | 
36 | UUAAUUAACAAGAAGGCAUACAUGAGGAUCACCCAUGUUGUACAUGGAUAAUGAGGAUAUUGCUAAUAAUUAUUUUUCUUAAUU | 47.6 | 35.5 |  | 
37 | GUGCAGAUGUAAGGAUAUCGACUGGAUAACAGUCGAGAAGGUACAUGAGGAUCACCCAUGUAAAUGAAAGAUAAUAAACUGCAC | 14.4 | 24.9 |  | 
38 | AGCGUACAAGCUGACAUGAGGAUCACCCAUGUGGUCUCAUGCGAGGAUAUCGGGAAGGAGGAUUCCGAGAAGGUGCGGUGAGCC |  |  | 275 | 44.9

Row | Sequence | apparent Kd [1] [nM] | apparent Kd [2] [nM] | apparent Kd [3] [nM] | apparent Kd [4] [nM]
39 | GGGUUACAUGAGGAUCACCCAUGUGAGGAUAUGAUACUAUGUACUUCGGUACAUAGUAUCAGAAGGCACAUAAA | 124 | 122 |  | 
40 | UCAUAUAUACAAGGAUAUCAAUGAUUUAUAGAUCCUACAUGAGGAUCACCCAUGUUUUUAUAUUUUGAGAAGGUGUAAUGUCUU |  |  | 218 | 254
41 | UCACGGGACUGAGGAUAUACAUGAAUUAUUUUUGUAGAAGGCAGAAUGUUAGAUUAUUCACUAUACAUGAGGAUCACCCAUGUU | 25.3 | 18.2 |  | 
42 | AGCUGUGGCCGAGGAUAUCUGUCUCAUAAAACCGAAAUAUAAUCGGACAUGAGGAUCACCCAUGUAGAGAAGGCGGUCUCAGCA | 21.3 | 83.7 |  | 
43 | AGGCGAGUAGGAUAUGCAUAUUUACAGGAAAGCUGGAUGGUACAUGAGGAUCACCCAUGUAGAAGGGCUCUGAA | 18.7 | 20.7 |  | 
44 | GAGAAGAGGGAAGGAUAUACAUGAGGAUCACCCAUGUAGAUAGGUAAAAUAGGAAGAAGAAGAAUGUAGAAGGUCCGGUUUGUU | 15.2 | 15.9 |  | 
45 | CCAUGGCUGUGAGGAUAUGUCUGACAAAGUCAGACAGAAGGCACAUGAGGAUCACCCAUGUGAGGAAAACCACAUUUGCCAUGG | 5.81 | 6.29 |  | 
46 | UGUUGUAUUACAGGAUAUCUAUGAUUUUUUUUUAGAGAAGGGUAUUCACAUGAGGAUCACCCAUGUAUAUACGAGGAAGUUGUG |  |  | 51.4 | 62
47 | UUGUUUCGUCAUUAACAUGAGGAUCACCCAUGUAAAGAACCAGAGGAUAUGCAUGUUUGAUUGUAGCAGAAGGCUGAUUGUUGU |  |  | 35.8 | 33.4
48 | AACGCACGAGAUGGCUGGGAUACUAAGGAUAUGACAUGAGGAUCACCCAUGUACGCGAUCCAUGGUCAGAAGGUAGUAAUUCGC | 37 | 91.2 |  | 
49 | CCAUCAGCGGGCGUAUCGGUUGGACAUGAGGAUCACCCAUGUAGAAGGACAGGUGUAUUUCGGCUGUAGGAUAUACAUUUGGUG | 26 | 79.9 |  | 
50 | UUAAAUCAUGUAGGAUAUGCAUGGCGAAGCUACGCAGAAGGACAUGAGGAUCACCCAUGUUAGAGCUACCGAGUUCGGUGGCAA | 112 | 210 |  | 
51 | GCAGGUAUACGAGGAUAUGGGUGGUACGGACAUGAGGAUCACCCAUGUCUCCCAGAAGGCGUAGCCUAACAUUAAGAGCAGGAG |  |  | 122 | 22.5
52 | GUACGUGGACAGAAGGCGACAUGAGGAUCACCCAUGUUGGCUCGGGUACGAGCGAUCCGCGUGAUUGAGGAUAUGUCUGCGGGC | 20 | 80.8 |  | 
53 | UAAACAUGAGGAUCACCCAUGUAAUGAUCGGUUGAUGAAAGUGAGGAUAUACAAAAUUUUAUGGAGUAGAAGGCACUGGGUUCU |  |  | 49.9 | 40.3
54 | UUUUAGUGAGGAUAUGUGGCUUCGAUCGUGAGAUCGAGGCUACAGAAGGCACAUGAGGAUCACCCAUGUUCCUU | 14.5 | 46.8 |  | 
55 | UGAUACUAAGAGAAGGUUCAAACUACAUAUUGCAUACAUGAGGAUCACCCAUGUUGGUGAAUAAGAAAGGAUAUUUUACUGUAU | 46.3 | 34.3 |  | 
56 | GCGAUUAAGUAGAAGGUACGAUAUAAAUCAAUGUAAGGAUAUACUGACAUGAGGAUCACCCAUGUUUAAUUUGUUUACUGUCGC |  |  | 7.42 | 5.99
